Data: ChEMBL document CHEMBL1125254, “Allosteric modifiers of hemoglobin. 2. Crystallographically determined binding sites and hydrophobic binding/interaction analysis of novel hemoglobin oxygen effectors” (J Med Chem, 1991)

Assay: Allosteric activity evaluated as the ratio of the oxygen pressure in mmHg between hemoglobin-compound and compound-free hemoglobin (control) solution at which 50% oxygen saturation's are respectively attained.
In short: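 Oxygen equilibrium of human hemoglobin solutions at 2.7 mM Hb with compound at 10 mM, in 50 mM HEPES pH 7.4. P50 ratios are averaged, with standard deviations reported.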
With CC(C)(Oc1ccc(NC(=O)Nc2cc(Cl)cc(Cl)c2)cc1)C(=O)O the P50d/P50c was 3.62.
Compound CC(C)(Oc1ccc(CC(=O)Nc2ccc(Cl)cc2)cc1)C(=O)O has a P50d/P50c of 2.79.
Compound CC(C)(Oc1ccc(NC(=O)Nc2ccc(Cl)c(Cl)c2)cc1)C(=O)O has a P50d/P50c of 1.77.
In the case of CC(C)(Oc1ccc(CNC(=O)c2cc(Cl)cc(Cl)c2)cc1)C(=O)O, the P50d/P50c is reported as 2.48.
Compound CC(C)(Oc1ccc(NC(=O)Nc2cc(Cl)c(Cl)c(Cl)c2)cc1)C(=O)O has a P50d/P50c of 2.57.
Work on CC(C)(Oc1ccc(CCNC(=O)c2ccc(Cl)cc2)cc1)C(=O)O yielded a P50d/P50c of 1.74.
CC(C)(Oc1ccc(CC(=O)Nc2cc(Cl)cc(Cl)c2)cc1)C(=O)O gave a P50d/P50c of 4.32.
Work on CC(C)(Oc1ccc(CNC(=O)c2ccc(Cl)cc2)cc1)C(=O)O yielded a P50d/P50c of 2.58.
Compound CC(C)(Oc1ccc(CC(=O)Nc2cc(Cl)c(Cl)c(Cl)c2)cc1)C(=O)O has a P50d/P50c of 3.17.
CC(C)(Oc1ccc(CNC(=O)c2cc(Cl)c(Cl)c(Cl)c2)cc1)C(=O)O showed a P50d/P50c of 2.13.
